Only some compounds are listed: those with a hit (about 2.1% of all), similar ones and a draw of the others.
PfGluPho inh: PfG6PD enzyme inhibitors, primary screen, biochemical, fluorescence intensity, uHTS; glucose-6-phosphate dehydrogenase-6-phosphogluconolactonase (Plasmodium falciparum 3D7); 350,000 compounds, 0.78% hits; PfGluPho enzyme, NADPH resazurin-diaphorase fluorescence; inhibition, % at 20 µM;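 active means inhibition reaching at least a set limit at 20 µM in the primary screen, cut at about 59% in these data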;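 further: 0% = DMSO wells with substrate and 100% = DMSO wells lacking glucose-6-phosphate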
UCH37 inh: inhibitors of human UCH37 deubiquitinase, primary screen, biochemical, Ub-AMC cleavage, fluorescence | Ubiquitin carboxyl-terminal hydrolase isozyme L5 (Homo sapiens), Q9Y5K5 | purified proteasome/UCH37 | 330,000 compounds, 0.33% hits | inhibition, % (concentration not given with the values) | AID 588478, 2011;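 active means mean inhibition over replicate wells above about 20%, limit read from the data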;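 further: 0% = compound-free wells with enzyme and 100% = wells lacking proteasome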
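Reagent: Ub-AMC substrate; assay system: Proteasome-associated human UCH37 deubiquitinase; controls: no-proteasome and no-compound wells; read-out: % inhibition of Ub-AMC cleavage fluorescence; timing: 30 min preincubation with enzyme, 25 min cleavage at room temperature; signal: AMC fluorescence from Ub-AMC cleavage, excitation 355 nm, emission 460 nm; buffer or medium: Tris-HCl pH 7.4 plus ovalbumin, ATP-MgCl2, DTT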
Cardio protect: cardioprotection against H2O2-induced cell death, primary screen, uHTS, H9c2 cells, ATPLite luminescence; H9c2 cardiomyocytes, H2O2 injury protection, 2 h; protection from H2O2 cell death, % at 20 µM; 360,000 compounds, 0.63% hits; AID 588492, 2011;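 active means compounds giving at least 50% protection of heart cells from peroxide-induced death in the single-dose screen, raw or plate-pattern-corrected value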;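 further: 0% = DMSO wells with peroxide and 100% = DMSO wells without peroxide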
B2AR ag: beta2AR agonists driving receptor internalization, primary screen, cell-based, FAP fluorogen, flow cytometry | Beta-2 adrenergic receptor (Homo sapiens), P07550 | Am2.2-beta2AR cells | response, % (test concentration not listed) | 340,000 compounds, 0.43% hits;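 active means response above a set limit, near 3 SD of response in nonfluorescent compounds, cut at about 42% in these data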
Target sequence (P07550 whole entry, looked up): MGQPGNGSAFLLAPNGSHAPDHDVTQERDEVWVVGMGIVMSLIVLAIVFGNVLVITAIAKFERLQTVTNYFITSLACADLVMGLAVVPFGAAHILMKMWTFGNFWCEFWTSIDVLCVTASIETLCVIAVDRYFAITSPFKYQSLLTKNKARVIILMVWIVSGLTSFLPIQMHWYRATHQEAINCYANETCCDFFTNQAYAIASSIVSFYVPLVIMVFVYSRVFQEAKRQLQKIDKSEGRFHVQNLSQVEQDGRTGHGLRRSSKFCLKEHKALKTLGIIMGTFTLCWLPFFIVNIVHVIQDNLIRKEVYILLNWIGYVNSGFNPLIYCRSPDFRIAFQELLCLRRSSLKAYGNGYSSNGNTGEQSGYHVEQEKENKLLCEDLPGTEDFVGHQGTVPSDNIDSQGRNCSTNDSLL
HKDC1 inhibitor: HKDC1 hexokinase inhibitors, primary screen, biochemical, fluorescence, uHTS | Q2TB90 | recombinant HKDC1, G6PDH/diaphorase resazurin coupled fluorescence | inhibition, % at 20 µM | 340,000 compounds, 0.16% hits;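 active means inhibition above about 35% when tested at 20 µM, limit read from the data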;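 further: plate controls were DMSO wells with enzyme for no effect and DMSO wells lacking enzyme for full effect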
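Material: recombinant HKDC1 hexokinase; Amount: HKDC1 at 5 µg/mL; Medium: Tris pH 8.0 buffer with MgCl2, Tween-20, BSA, BME; Schedule: 90 min reaction incubation at room temperature, dark; Technique: coupled resazurin fluorescence, excitation 525 nm, emission 613 nm.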
aDG glyco up: activators of alpha-DG glycosylation, primary screen, uHTS, Pro5-aDG cells, AlphaScreen | 360,000 compounds, 0.22% hits | alpha-DG glycosylation AlphaScreen (IIH6); 0% Pro5, 100% B10-LARGE cell signal | AID 624168, 2012 | activation, % at 10 µM;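 active means activation of at least 8% versus controls, or a plate z-score of at least 8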;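 further: Pro5 are CHO cells carrying HIG-tagged alpha-DG that lacks glycosylation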
HKDC1 act conf: HKDC1 hexokinase activators, confirmation, biochemical, single concentration. inhibition, % at 20 µM. 740 compounds, 14% hits. recombinant HKDC1, G6PDH/diaphorase resazurin fluorescence; stronger effect = lower value. shares compounds with HKDC1 inhibitor;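 active means inhibition at or below a set negative limit, negative inhibition meaning the enzyme was activated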
The depositor's hits bear a star; . = no result given.

SMILES	PfGluPho inh	UCH37 inh	Cardio protect	B2AR ag	HKDC1 inhibitor	aDG glyco up	HKDC1 act conf
O=C(CSc1nc(-c2ccc(F)cc2)nc2c1Cc1ccccc1O2)Nc1ccc(C(=O)O)cc1	-24	15	2	-12	44*	0	-27
O=S(=O)(c1ccc(NC(=S)NN=C(Cc2ccccc2)Cc2ccccc2)cc1)N1CCOCC1	29	4	10	-2	-47	0	-44*
CCc1ccccc1NC(=O)CSc1ccsc1[N+](=O)[O-]	10	1	2	0	-9	0	.
O=C(O)c1ccc(C=NNc2ccccn2)cc1	.	14	.	.	.	.	.
COc1cc(-c2ccc(Nc3ccccc3C(=O)O)c(OC)c2)ccc1Nc1ccccc1C(=O)O	1	25*	-2	-4	42*	0	-6
CC(=O)Nc1cc(-c2ccccc2F)cn2c(-c3ccccc3)cnc12	.	.	4	.	.	0	.
CC(=NNC(=S)NC1CCCCC1)c1cccc(Br)c1	.	2	.	.	.	.	.
O=C(NCc1ccncc1)C(=O)N/N=C/c1ccc(OCc2ccccc2)cc1	-30	.	-14	17	-58	1	-16
CCOC(=O)N1CCN(Cc2c(F)cccc2Cl)CC1	-5	5	4	3	-13	0	.
O=S(=O)(NC1c2cccc3cccc(c23)C1N1CCN(CCO)CC1)c1ccccc1 (stereo not given)	-61	3	9	9	-66	0	-118*
O=C(CNC(=O)c1ccc2c(c1)OCCO2)N/N=C/c1ccc(O)cc1O	-18	.	72*	2	-51	0	18
O=C1CCCC(=O)N1c1ccc(F)cc1	-2	4	2	-6	-5	0	.

Source: PubChem BioAssay (several laboratories)
